Experimental data from ChEMBL document CHEMBL1144399, “Peptoid-peptide hybrids as potent novel melanocortin receptor ligands” (J Med Chem, 2005).

Assays:
Type in all cases: cell-based, HEK293
[1] = molecular target: T1, Melanocortin receptor 3 (Homo sapiens, UniProt P41968); assay: Effective concentration against human melanocortin receptor-3 expressed in 293 HEK cells
How it was run: (§1)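 LacZ reporter-gene activation assay in HEK293 cells expressing human MC3, human MC4 or mouse MC5 receptor. Dose-response curves run up to 30 µM. EC50 reported as -log(EC50) (M) with 95% confidence ranges. Incomplete or absent curves at 30 µM were not assigned values.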

[2] = molecular target: T2, Melanocortin receptor 5 (Mus musculus, UniProt P41149); assay: Displacement of [125I]NDP-MSH from mouse melanocortin receptor-5 expressed in 293 HEK cells
How it was run: (§2)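 Radioligand competition with [125I]-NDP-MSH on HEK293 cells expressing human MC3, human MC4 or mouse MC5 receptor. Ligands up to 30 µM. IC50 reported as -log(IC50) (M) with 95% confidence ranges. Ligands without activation activity were tested only at a single 30 µM concentration.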

[3] = molecular target: T2, Melanocortin receptor 5; assay: Effective concentration against mouse melanocortin receptor-5 expressed in 293 HEK cells; how it was run: as §1
[4] = molecular target: T3, Melanocortin receptor 4 (Homo sapiens, UniProt P32245); assay: Effective concentration against human melanocortin receptor-4 expressed in 293 HEK cells; how it was run: as §1
[5] = molecular target: T3, Melanocortin receptor 4; assay: Displacement of [125I]NDP-MSH from human melanocortin receptor-4 expressed in 293 HEK cells; how it was run: as §2
[6] = molecular target: T1, Melanocortin receptor 3; assay: Displacement of [125I]NDP-MSH from human melanocortin receptor-3 expressed in 293 HEK cells; how it was run: as §2

T3 sequence (P32245 whole entry): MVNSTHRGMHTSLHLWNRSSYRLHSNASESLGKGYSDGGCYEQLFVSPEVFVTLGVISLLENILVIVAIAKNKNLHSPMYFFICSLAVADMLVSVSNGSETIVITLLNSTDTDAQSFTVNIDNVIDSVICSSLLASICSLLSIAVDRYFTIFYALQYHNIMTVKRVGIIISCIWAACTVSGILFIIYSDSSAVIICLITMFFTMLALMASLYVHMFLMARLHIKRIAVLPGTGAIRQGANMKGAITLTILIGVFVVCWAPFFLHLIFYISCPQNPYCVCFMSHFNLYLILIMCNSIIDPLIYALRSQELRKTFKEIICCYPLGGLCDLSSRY
T1 sequence (P41968 whole entry): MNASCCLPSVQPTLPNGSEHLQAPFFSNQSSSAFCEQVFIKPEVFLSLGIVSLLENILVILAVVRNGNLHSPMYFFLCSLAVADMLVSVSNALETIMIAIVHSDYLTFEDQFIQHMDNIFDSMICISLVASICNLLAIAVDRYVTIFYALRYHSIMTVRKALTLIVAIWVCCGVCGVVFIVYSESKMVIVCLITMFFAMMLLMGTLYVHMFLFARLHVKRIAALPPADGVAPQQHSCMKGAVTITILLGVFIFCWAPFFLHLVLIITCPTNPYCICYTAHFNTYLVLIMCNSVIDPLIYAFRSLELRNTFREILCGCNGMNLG
T2 sequence (P41149 whole entry): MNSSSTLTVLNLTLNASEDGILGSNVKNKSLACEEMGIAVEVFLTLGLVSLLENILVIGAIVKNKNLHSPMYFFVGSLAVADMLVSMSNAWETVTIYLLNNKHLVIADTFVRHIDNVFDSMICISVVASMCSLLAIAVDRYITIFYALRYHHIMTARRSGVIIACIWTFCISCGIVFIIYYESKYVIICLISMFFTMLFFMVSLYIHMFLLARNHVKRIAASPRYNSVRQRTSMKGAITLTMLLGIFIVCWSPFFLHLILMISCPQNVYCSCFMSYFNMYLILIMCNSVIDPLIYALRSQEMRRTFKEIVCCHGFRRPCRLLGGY

Compound	EC50 [1] [nM]	IC50 [2] [nM]	EC50 [3] [nM]	EC50 [4] [nM]	IC50 [5] [nM]	IC50 [6] [nM]
CCCCN(CC(=O)NCC(=O)N(CCCCN)CC(=O)N[C@H](Cc1ccccc1)C(=O)N[C@@H](CCCNC(=N)N)C(=O)N[C@@H](Cc1c[nH]c2ccccc12)C(=O)NCC(N)=O)C(C)=O	2000	794	7940	63.1	63.1	1260
CCCCN(CC(=O)NCC(=O)N[C@@H](CCCCN)C(=O)N[C@H](Cc1ccccc1)C(=O)N(CCCN=C(N)N)CC(=O)N(CCc1c[nH]c2ccccc12)CC(=O)NCC(N)=O)C(C)=O	158	1260	316	100	251	3160
CCCC[C@H](NC(C)=O)C(=O)NCC(=O)N[C@@H](CCCCN)C(=O)N[C@H](Cc1ccccc1)C(=O)N(CCCCNC(=N)N)CC(=O)N(CCc1c[nH]c2ccccc12)CC(=O)NCC(N)=O	501	501	12.6	251	158	631
CCCCN(CC(=O)NCC(=O)N[C@@H](CCCCN)C(=O)N[C@H](Cc1ccccc1)C(=O)N[C@@H](CCCNC(=N)N)C(=O)N(CC(=O)NCC(N)=O)Cc1c[nH]c2ccccc12)C(C)=O	794	1580	3980	631	794	1260
CCCCN(CC(=O)NCC(=O)N(CCCCN)CC(=O)N[C@H](Cc1ccccc1)C(=O)N[C@@H](CCCNC(=N)N)C(=O)N(CC(=O)NCC(N)=O)Cc1c[nH]c2ccccc12)C(C)=O	–	2000	–	3980	794	2000
CCCC[C@H](NC(C)=O)C(=O)NCC(=O)N[C@@H](CCCCN)C(=O)N[C@H](Cc1ccccc1)C(=O)N(CCCNC(=N)N)CC(=O)N(CCc1c[nH]c2ccccc12)CC(=O)NCC(N)=O	158	1000	15.8	79.4	79.4	2000
CCCCN(CC(=O)NCC(=O)N(CCCCN)CC(=O)N[C@H](Cc1ccccc1)C(=O)N(CCCN=C(N)N)CC(=O)N(CCc1c[nH]c2ccccc12)CC(=O)NCC(N)=O)C(C)=O	6310	2000	–	794	1000	3980
CCCC[C@H](NC(C)=O)C(=O)NCC(=O)N(CCCCN)CC(=O)N[C@H](Cc1ccccc1)C(=O)N[C@@H](CCCNC(=N)N)C(=O)N(CCc1c[nH]c2ccccc12)CC(=O)NCC(N)=O	–	–	–	2000	–	–
CCCC[C@H](NC(C)=O)C(=O)NCC(=O)N(CCCCN)CC(=O)N[C@H](Cc1ccccc1)C(=O)N[C@@H](CCCN=C(N)N)C(=O)N(CC(=O)NCC(N)=O)Cc1c[nH]c2ccccc12	5010	631	2000	1260	158	794
CCCC[C@H](NC(C)=O)C(=O)NCC(=O)N[C@@H](CCCCN)C(=O)N[C@H](Cc1ccccc1)C(=O)N(CCCNC(=N)N)CC(=O)N(CC(=O)NCC(N)=O)Cc1c[nH]c2ccccc12	631	2000	100	158	316	5010
CCCC[C@H](NC(C)=O)C(=O)NCC(=O)N[C@@H](CCCCN)C(=O)N[C@H](Cc1ccccc1)C(=O)N[C@@H](CCCN=C(N)N)C(=O)N(CC(=O)NCC(N)=O)Cc1c[nH]c2ccccc12	316	794	251	158	251	501
CCCCN(CC(=O)NCC(=O)N[C@@H](CCCCN)C(=O)N[C@H](Cc1ccccc1)C(=O)N(CCCN=C(N)N)CC(=O)N[C@@H](Cc1c[nH]c2ccccc12)C(=O)NCC(N)=O)C(C)=O	5010	–	6310	794	–	–
CCCC[C@H](NC(C)=O)C(=O)NCC(=O)N[C@@H](CCCCN)C(=O)N[C@H](Cc1ccccc1)C(=O)N(CCCCN=C(N)N)CC(=O)N[C@@H](Cc1c[nH]c2ccccc12)C(=O)NCC(N)=O	–	2000	63.1	251	158	3980
CCCCN(CC(=O)NCC(=O)N[C@@H](CCCCN)C(=O)N[C@H](Cc1ccccc1)C(=O)N(CCCN=C(N)N)CC(=O)N(CC(=O)NCC(N)=O)Cc1c[nH]c2ccccc12)C(C)=O	–	3160	–	501	794	7940
